Rows were chosen to be rich in hits. Some 2.3% of all compounds tested hit in one or more screens of this group.
TRPC6 inhibitor: mouse TRPC6 channel inhibitors, primary screen, cell-based, HEK293, membrane potential dye | Short transient receptor potential channel 6 (Mus musculus), Q61143 | ACh-evoked depolarization; active compounds read low | B-score at 10 µM | 1.1% of 310,000 active | AID 2553, 2010;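 active = B-score under library mean minus 3 SD, initial fluorescence not abnormally high, positive integrated signal ratio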;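 also: B-score derived from integrated fluorescence ratio over the kinetic read; more negative B-score means stronger inhibition of depolarization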
Target sequence (Q61143 whole entry, looked up): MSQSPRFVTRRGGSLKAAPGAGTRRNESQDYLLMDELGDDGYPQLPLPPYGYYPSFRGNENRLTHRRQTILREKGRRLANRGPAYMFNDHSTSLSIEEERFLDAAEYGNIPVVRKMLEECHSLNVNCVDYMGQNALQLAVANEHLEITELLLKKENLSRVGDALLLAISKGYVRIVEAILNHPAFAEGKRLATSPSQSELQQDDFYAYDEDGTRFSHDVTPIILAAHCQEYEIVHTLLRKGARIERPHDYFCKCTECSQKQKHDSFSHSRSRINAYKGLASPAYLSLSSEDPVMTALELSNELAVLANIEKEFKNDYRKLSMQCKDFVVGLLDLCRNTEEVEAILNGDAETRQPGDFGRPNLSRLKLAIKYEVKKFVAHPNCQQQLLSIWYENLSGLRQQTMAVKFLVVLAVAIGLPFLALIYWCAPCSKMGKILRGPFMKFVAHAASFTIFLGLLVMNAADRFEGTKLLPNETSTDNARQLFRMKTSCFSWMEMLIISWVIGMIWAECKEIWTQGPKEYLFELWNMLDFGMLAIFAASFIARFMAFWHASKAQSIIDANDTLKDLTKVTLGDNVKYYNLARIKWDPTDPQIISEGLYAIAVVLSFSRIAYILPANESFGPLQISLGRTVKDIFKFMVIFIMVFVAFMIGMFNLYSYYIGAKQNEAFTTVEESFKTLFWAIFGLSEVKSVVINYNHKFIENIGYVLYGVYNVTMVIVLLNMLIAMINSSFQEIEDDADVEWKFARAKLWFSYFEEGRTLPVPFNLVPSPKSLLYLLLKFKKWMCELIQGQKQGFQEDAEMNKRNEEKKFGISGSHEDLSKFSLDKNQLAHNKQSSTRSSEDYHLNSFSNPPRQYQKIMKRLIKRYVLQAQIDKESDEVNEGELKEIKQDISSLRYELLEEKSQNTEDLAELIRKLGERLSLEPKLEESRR
TRPC4 inh: inhibitors of mouse TRPC4 channel, primary screen, Fluo4 calcium, HEK293 TRPC4beta/mu-opioid cells; Short transient receptor potential channel 4 (Mus musculus), Q9QUQ5; DAMGO-evoked Fluo4 calcium flux; active compounds read low; B-score at 10 µM; 0.39% of 300,000 active; AID 2247, 2010;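 active = B-score over 3 SD under the library average, no early fluorescence shift, positive overall ratio signal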
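test system = HEK293 cells with stable TRPC4beta plus mu-opioid receptor expression | detection = Fluo4 Ca2+ flux fluorescence | read-out = integrated fluorescence ratio relative to baseline, converted to per-well B score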
TRPC6 activator: mouse TRPC6 channel activators, primary screen, cell-based, HEK293, membrane potential dye; Short transient receptor potential channel 6 (Mus musculus), Q61143; HEK293-TRPC6 membrane potential dye fluorescence; active compounds read high; B-score at 10 µM; 0.13% of 310,000 active;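 active = B-score of the integrated fluorescence ratio above library mean plus 3 SD, and starting fluorescence ratio within library mean plus 5 SD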;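 also: higher score means more depolarization so channel activation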
TRPC4 potent: positive allosteric modulators of TRPC4, primary screen, cell-based, mouse TRPC4beta, HEK293 mu-opioid, Fluo-4 calcium; DAMGO EC20, Fluo-4 Ca2+ flux; active compounds read high; B-score at 10 µM; 0.42% of 310,000 active;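 active = B-score of calcium response area above 5 SD of library B-scores, with initial fluorescence ratio within 5 SD of library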;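 also: B-score of integrated fluorescence ratio over time as area under calcium response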
TRPC4 act: activators of mouse TRPC4 channel, primary screen, Fluo4 calcium, HEK293 TRPC4beta/mu-opioid cells; 0.49% of 310,000 active; Short transient receptor potential channel 4 (Mus musculus), Q9QUQ5; B-score at 10 µM; Fluo4 calcium fluorescence; active compounds read high; AID 2237, 2010;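 active = B-score above 5 SD of library B-scores, and initial fluorescence ratio not above library mean plus 5 SD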;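 also: positive B-score marks a calcium rise read as TRPC4 activation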
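Assay system – TRPC4beta and mu-opioid receptor HEK293 stable cells · Measured by – Fluo4 fluorescence, kinetic · Schedule – dye loading 45 min room temperature, 110 s kinetic read · Read-out – B-scored integrated calcium fluorescence ratio · Controls – buffer and maximal DAMGO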
TRPC4 spec 2: second check of whether TRPC6 inhibitors also affect mouse TRPC4 | AID 2776 | HEK293 TRPC4/MOR, membrane potential dye fluorescence; channel activated by saturating DAMGO dose | inhibition, % at 10 µM | shares compounds with TRPC6 inhibitor | 42% of 920 active;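 active = compounds whose fluorescence signal differed from control wells by over 3 SD, either direction, in both duplicate plates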
TRPC4 spec: mouse TRPC4 modulation by TRPC6 hits, confirmation, selectivity assay for TRPC6 inhibitor project, cell-based, HEK293 TRPC4/mu-opioid, membrane potential dye; shares compounds with TRPC6 inhibitor; membrane potential fluorescence; activity change, negative = inhibition, % at 10 µM; 61% of 920 active; AID 2777, 2010;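 active = rise or fall in signal beyond 3 SD of buffer-only wells in both replicate plates, either sign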;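 also: integrated kinetic ratio of fluorescence range over baseline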
HEK293 MPD ctr 2-1: nonspecific membrane potential effects, parental HEK293, confirmation, counter-screen for TRPC6 inhibitor project, cell-based, second counter screen. signal change vs control, % at 10 µM. parental HEK293 membrane potential dye fluorescence; maximal acetylcholine challenge after compound addition. shares compounds with TRPC6 inhibitor. 31% of 920 active. AID 2779, 2010;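 active = membrane potential signal moving either way by over 3 SD of the maximum-effect control, in both duplicate plates, meaning non-specific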
HEK293 MPD ctr-1: membrane potential modulation in parental HEK293, confirmation, counter-screen for TRPC6 inhibitor project, cell-based; shares compounds with TRPC6 inhibitor; parental HEK293 membrane potential dye fluorescence; 60% of 920 active; membrane potential signal change, % at 10 µM;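 active = membrane potential signal shifting up or down by more than 3 SD of buffer-only wells, on both duplicate plates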
HEK293 MPD ctr-2: parental HEK293 membrane potential modulation, confirmation, counter-screen for TRPC6 modulator project, cell-based; membrane potential signal change, % at 10 µM; shares compounds with TRPC6 inhibitor; 51% of 2,400 active; membrane potential dye fluorescence;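 active = membrane potential signal moves up or down beyond 5 SD from buffer-only wells, on both duplicate plates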
HEK293 MPD ctr 2-2: second counter-screen for TRPC6 modulators: effect in parental HEK293 cells. shares compounds with TRPC6 inhibitor. membrane potential dye fluorescence; after compound, maximal acetylcholine stimulation. inhibition, % at 10 µM. 14% of 2,400 active;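 active = membrane potential signal drops by more than 5 SD from the mean control signal, in both duplicate plates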;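 also: plate controls were acetylcholine ECmax control wells for no effect and buffer only wells for full effect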
TRPC4 ctr mod: TRPC4 modulation by TRPC6 hit compounds, confirmation, selectivity assay for TRPC6 modulator project, cell-based, HEK293 TRPC4/mu-opioid, membrane potential dye, mouse. shares compounds with TRPC6 inhibitor. membrane potential fluorescence. percent change from control (negative = decrease, positive = increase), % at 10 µM. 69% of 2,400 active;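 active = membrane potential signal moved up or down beyond 5 SD of buffer control wells, in both duplicate plates, actives on both sides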;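 also: plate controls were assay buffer wells for no effect and DAMGO maximal-effect wells for full effect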
TRPC4 ctr inh 2: second check of whether TRPC6 modulators also affect mouse TRPC4. HEK293 TRPC4/mu-opioid, membrane potential dye fluorescence; stimulated with maximal-effect DAMGO. inhibition, % at 10 µM. AID 488928. 55% of 2,400 active. shares compounds with TRPC6 inhibitor;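 active = drop in membrane potential signal beyond 5 SD of the control wells in both duplicate plates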;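 also: TRPC4 counter screen for TRPC6 hits run under conditions tuned for TRPC6 not TRPC4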
TRPC6 block conf: mouse TRPC6 channel inhibitors, confirmation, HEK293 cells, membrane potential dye, duplicate. shares compounds with TRPC6 inhibitor. ACh-evoked depolarization. inhibition, % at 10 µM. 43% of 3,300 active. AID 488960, 2010;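 active = fluorescence ratio falls more than 5 SD below the full-stimulation control mean, in both duplicate runs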;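 also: integrated fluorescence ratio of peak minus minimum over baseline after agonist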
TRPC6 act conf: mouse TRPC6 channel activators, confirmation, HEK293 cells, membrane potential dye, duplicate; shares compounds with TRPC6 inhibitor; HEK293-TRPC6 membrane potential dye fluorescence, FDSS; activation, % at 10 µM; 11% of 2,800 active; AID 488961, 2010;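 active = ratio signal rise beyond 5 SD above unstimulated control wells' mean, seen in both duplicate runs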;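 also: plate controls were buffer EC0 wells for no effect and acetylcholine ECmax response for full effect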
The depositor's hits bear a star; i = inactive; x = not tested or not shown.

SMILES	TRPC6 inhibitor	TRPC4 inh	TRPC6 activator	TRPC4 potent	TRPC4 act	HEK293 MPD ctr-2	HEK293 MPD ctr 2-2	TRPC4 ctr mod	TRPC4 ctr inh 2	TRPC6 block conf	TRPC6 act conf	others
O=C(NCCN1CCCC1)c1ccc(Br)cc1	i	i	i	i	i	x	x	x	x	x	x
O=C(Cn1c(-c2ccccc2)c[n+]2ccsc12)c1ccc([N+](=O)[O-])cc1	-5.33*	-7*	i	i	50*	-198.0%*	i	35.0%*	90.5%*	i	i
COC(=O)C1CN(C(=O)COc2cccc(C)c2C)c2ccccc2O1 (stereo not given)	-5.97*	i	i	i	i	98.0%*	i	14.0%*	i	i	i
FC(F)Sc1ccc(-n2c(-c3ccc(Cl)cc3)c[n+]3c2CCC3)cc1	i	i	i	i	i	x	x	x	x	x	x
CN(CC(=O)NC1CCN(Cc2ccccc2)CC1)S(=O)(=O)c1ccc2c(c1)c(=O)n(C)c(=O)n2C	-6.05*	i	i	i	i	i	i	-11.0%*	i	i	i
CCCCn1nnnc1SCC(=O)c1cc(Cl)ccc1OC	i	i	i	i	i	x	x	x	x	x	x
CCN(CC)S(=O)(=O)c1ccc(NC(=O)C(C)N(c2ccc(OC)cc2)S(C)(=O)=O)cc1 (stereo not given)	i	i	i	i	i	x	x	x	x	x	x
Cn1c(=O)c2c(nc(SCCN3CCCCC3)n2Cc2ccccc2)n(C)c1=O	-9.18*	i	i	33*	i	x	x	x	x	i	i	TRPC4 spec 2=42.0%*;TRPC4 spec=22.4%*;HEK293 MPD ctr 2-1=i;HEK293 MPD ctr-1=-392.0%*

Screens: PubChem BioAssay, Johns Hopkins Ion Channel Center
